# Key:
# Format in all cases: functional
# Aspergillus niger [1] = assay: Antifungal activity against Aspergillus niger ATCC 9029 after 24 hrs by broth microdilution method; conditions: ATCC 9029, 24 h
# Summary of the method: (§1)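 Broth dilution MIC, with fluconazole as the comparator. Each drug was serially diluted tenfold in BHI broth over nine tubes (10^-1 to 10^-9). Each tube received a suspension of stock culture diluted in BHI. Tubes were kept 24 h at 37 °C, and growth was judged by turbidity.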
# Candida albicans [2] = assay: Antifungal activity against Candida albicans ATCC 2091 after 24 hrs by broth microdilution method; conditions: ATCC 2091, 24 h; summary of the method: as §1
# Pseudomonas aeruginosa = assay: Antibacterial activity against Pseudomonas aeruginosa ATCC 25619 after 24 hrs by broth microdilution method; conditions: ATCC 25619, 24 h
# Summary of the method: (§2)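 Broth dilution MIC, with ciprofloxacin as the comparator. Nine […] serial dilutions of each drug (10^-1 to 10^-9) were made in brain heart infusion (BHI) broth. Stock culture was diluted into BHI, and this suspension was added to each dilution tube. Tubes were incubated 24 h at 37 °C, and the MIC was read by turbidity.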
# Escherichia coli = assay: Antibacterial activity against Escherichia coli ATCC 25922 after 24 hrs by broth microdilution method; conditions: ATCC 25922, 24 h; summary of the method: as §2
# Enterococcus faecalis = assay: Antibacterial activity against Enterococcus faecalis ATCC 35550 after 24 hrs by broth microdilution method; conditions: ATCC 35550, 24 h; summary of the method: as §2
# Staphylococcus aureus = assay: Antibacterial activity against Staphylococcus aureus ATCC 12598 after 24 hrs by broth microdilution method; conditions: ATCC 12598, 24 h; summary of the method: as §2
# Aspergillus niger [3] = assay: Ratio of fluconazole MIC to compound MIC for Aspergillus niger ATCC 9029 after 24 hrs by broth microdilution method
# Candida albicans [4] = assay: Ratio of fluconazole MIC to compound MIC for Candida albicans ATCC 2091 after 24 hrs by broth microdilution method
SMILES,MIC (Aspergillus niger [1]) [µg/mL],MIC (Candida albicans [2]) [µg/mL],MIC (Pseudomonas aeruginosa) [µg/mL],MIC (Escherichia coli) [µg/mL],MIC (Enterococcus faecalis) [µg/mL],MIC (Staphylococcus aureus) [µg/mL],Ratio (Aspergillus niger [3]),Ratio (Candida albicans [4])
CCOC(=O)c1cc(O)c(OCc2cc(=O)oc3c2ccc2ccccc23)c(O)c1,100,100,100,100,0.2,1.6,–,–
CCOC(=O)c1cc(O)c(OCc2cc(=O)oc3ccc(OC)cc23)c(O)c1,100,100,100,100,0.2,0.8,–,–
CCOC(=O)c1cc(O)c(OCc2cc(=O)oc3cc(OC)ccc23)c(O)c1,100,100,100,100,0.8,1.6,–,–
CCOC(=O)c1cc(O)c(OCc2cc(=O)oc3ccc(Cl)cc23)c(O)c1,100,100,100,100,0.2,0.4,–,–
CCOC(=O)c1cc(O)c(OCc2cc(=O)oc3cc(Cl)ccc23)c(O)c1,100,100,100,100,3.12,12.5,–,–
CCOC(=O)C(Cc1ccc(OCc2cc(=O)oc3ccc(C)cc23)cc1)NC(=O)c1ccccc1 (stereo unspecified),0.2,0.2,100,100,0.8,100,40,80
CCOC(=O)C(Cc1ccc(OCc2cc(=O)oc3cc(C)ccc23)cc1)NC(=O)c1ccccc1 (stereo unspecified),0.2,0.2,100,100,0.8,–,40,80
CCOC(=O)C(Cc1ccc(OCc2cc(=O)oc3ccc(OC)cc23)cc1)NC(=O)c1ccccc1 (stereo unspecified),0.2,0.2,100,100,0.4,100,40,80
CCOC(=O)C(Cc1ccc(OCc2cc(=O)oc3cc(OC)ccc23)cc1)NC(=O)c1ccccc1 (stereo unspecified),0.2,0.2,100,100,0.8,100,40,80
CCOC(=O)C(Cc1ccc(OCc2cc(=O)oc3cc(C)cc(C)c23)cc1)NC(=O)c1ccccc1 (stereo unspecified),0.2,1.6,100,100,0.2,–,40,–
CCOC(=O)C(Cc1ccc(OCc2cc(=O)oc3c(C)c(C)ccc23)cc1)NC(=O)c1ccccc1 (stereo unspecified),0.2,0.8,100,100,0.2,100,40,–
CCOC(=O)C(Cc1ccc(OCc2cc(=O)oc3ccc4ccccc4c23)cc1)NC(=O)c1ccccc1 (stereo unspecified),0.2,1.6,–,100,0.4,–,40,–
CCOC(=O)C(Cc1ccc(OCc2cc(=O)oc3c2ccc2ccccc23)cc1)NC(=O)c1ccccc1 (stereo unspecified),0.2,12.5,100,100,0.2,50,40,–
CCOC(=O)C(Cc1ccc(OCc2cc(=O)oc3ccc(Cl)cc23)cc1)NC(=O)c1ccccc1 (stereo unspecified),0.2,50,100,–,0.2,100,40,–
CCOC(=O)C(Cc1ccc(OCc2cc(=O)oc3cc(Cl)ccc23)cc1)NC(=O)c1ccccc1 (stereo unspecified),0.2,50,100,–,0.2,–,40,–
CCOC(=O)c1cc(O)c(OCc2cc(=O)oc3ccc(C)cc23)c(O)c1,100,100,100,100,0.2,1.6,–,–
CCOC(=O)c1cc(O)c(OCc2cc(=O)oc3cc(C)ccc23)c(O)c1,100,100,100,100,0.2,12.5,–,–
CCOC(=O)c1cc(O)c(OCc2cc(=O)oc3cc(C)cc(C)c23)c(O)c1,100,100,100,100,0.2,0.8,–,–
CCOC(=O)c1cc(O)c(OCc2cc(=O)oc3c(C)c(C)ccc23)c(O)c1,100,100,100,100,0.2,0.2,–,–
CCOC(=O)c1cc(O)c(OCc2cc(=O)oc3ccc4ccccc4c23)c(O)c1,100,100,100,100,0.2,0.4,–,–
O=C(O)c1cn(C2CC2)c2cc(N3CCNCC3)c(F)cc2c1=O [CIPROFLOXACIN],–,–,–,–,2,2,–,–
OC(Cn1cncn1)(Cn1cncn1)c1ccc(F)cc1F [FLUCONAZOLE],8,16,–,–,–,–,–,–

# Reference: ChEMBL document CHEMBL3085670, “Synthesis, biological evaluation and docking studies of 4-aryloxymethyl coumarins derived from substructures and degradation products of vancomycin” (2013)
